Rows were chosen to be rich in hits. Some 4.3% of all compounds tested hit in one or more screens of this group.
Lipid droplet: modulators of hepatic lipid droplet formation; AML12 mouse hepatocytes, oleate lipid droplets, BODIPY imaging; inhibition, % at 6.5 µM; 240,000 compounds, 0.4% hits; AID 1656;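 active means lipid droplet intensity inhibited by at least 50%, with more than 500 cells counted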
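Assay system: AML12 mouse liver cells | Compound dosing: One dose, 6.5 µM compound | Read-out basis: Droplet intensity reduction, % inhibition | Measured by: Fluorescence imaging, 20x objective, two fields per well | Schedule: Overnight treatment with compound plus oleate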
SR-BI DiI-HDL act: enhances SR-BI lipid uptake from DiI-HDL; activation, % at 12.5 µM; 320,000 compounds, 0.096% hits; CHO ldlA[mSR-BI] cells, DiI-HDL uptake fluorescence, 3 h; 100 = double the neutral-control signal;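 active means mean replicate activation of at least 60% and every replicate at or above 60%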;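 further: 0% = median plate neutral-control signal and 100% = twice that signal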
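System: LDL receptor-deficient CHO ldlA cells overexpressing murine SR-BI | Timing: 3 h uptake period with compound, 37 °C | Medium: HEPES-buffered (25 mM, pH 7.4) F12 plus 0.5% BSA | Dosing: Single-point compound dose | Signal: Bottom-read fluorescence, 550/595 nm | Read-out: Retained DiI signal reflecting DiI-HDL uptake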
AHR activator: human AHR activation | 320,000 compounds, 2.5% hits | AHR-responsive luciferase reporter cells, luminescence | activation, % at 5 µM | P35869; in the data active means activation above about 47%;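 further: 0% = vehicle wells and 100% = reference agonist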
Target sequence (P35869 whole entry, looked up): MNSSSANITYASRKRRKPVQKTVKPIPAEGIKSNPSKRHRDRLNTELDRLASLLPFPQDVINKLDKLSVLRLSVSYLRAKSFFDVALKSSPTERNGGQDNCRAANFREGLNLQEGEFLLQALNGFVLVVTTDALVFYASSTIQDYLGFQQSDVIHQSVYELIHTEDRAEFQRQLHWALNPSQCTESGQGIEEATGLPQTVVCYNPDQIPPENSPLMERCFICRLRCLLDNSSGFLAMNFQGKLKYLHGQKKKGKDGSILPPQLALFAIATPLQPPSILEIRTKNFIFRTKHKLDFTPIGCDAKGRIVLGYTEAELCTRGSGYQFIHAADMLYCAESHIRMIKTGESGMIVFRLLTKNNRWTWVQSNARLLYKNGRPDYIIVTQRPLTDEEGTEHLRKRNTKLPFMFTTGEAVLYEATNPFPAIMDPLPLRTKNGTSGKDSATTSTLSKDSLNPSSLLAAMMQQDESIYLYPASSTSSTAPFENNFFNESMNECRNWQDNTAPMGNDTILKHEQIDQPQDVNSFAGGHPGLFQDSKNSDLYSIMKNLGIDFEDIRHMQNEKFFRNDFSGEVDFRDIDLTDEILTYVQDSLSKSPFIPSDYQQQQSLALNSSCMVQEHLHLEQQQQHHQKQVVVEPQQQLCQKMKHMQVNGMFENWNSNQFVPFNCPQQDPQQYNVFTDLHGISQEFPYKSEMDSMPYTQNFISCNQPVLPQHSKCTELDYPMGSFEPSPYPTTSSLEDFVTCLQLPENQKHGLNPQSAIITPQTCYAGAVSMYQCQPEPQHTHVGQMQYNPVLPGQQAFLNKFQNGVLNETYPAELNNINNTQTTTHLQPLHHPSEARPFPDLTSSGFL
SR-BI DiI inh: blocks mouse SR-BI lipid uptake from DiI-HDL | ldlA[mSR-BI] CHO cells, DiI-HDL uptake fluorescence, 3 h | AID 488896 | inhibition, % at 12.5 µM | 320,000 compounds, 0.96% hits | Q61009;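 active means mean replicate inhibition of at least 70% and a set share of replicates each scoring 70 or more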;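 further: 0% = median of neutral control wells and 100% = median of positive control wells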
Yeast superoxide: yeast age-related superoxide inhibition as caloric restriction mimetic. S. cerevisiae aged cells, superoxide DHE fluorescence; hits give low values. superoxide response (% of plate mean), % at 10 µM. 330,000 compounds, 0.18% hits. AID 2690;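 active means superoxide response under a set limit, about three screen SD below normal, cut at about 65% in these data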;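 further: yeast aged for seven days with compound at 30 °C before DHE staining; 100% = average MFI of all compound-treated wells on the plate with controls excluded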
SMARCA2 activ: SMARCA2 function activation, primary screen | MG213 cells, MMTV-luciferase reporter, dexamethasone, overnight | activation, % at 9.1 µM | 370,000 compounds, 1% hits | AID 652017; in the data active means activation above about 7.8%;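 further: 0% = vehicle wells and 100% = reference activator wells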
CR mimetic CP: confirmation of caloric restriction mimetics inhibiting yeast age-related superoxide; S. cerevisiae aging, superoxide DHE fluorescence; hits give low values; shares compounds with Yeast superoxide; AID 434994; superoxide response (% of plate), % at 10 µM; 850 compounds, 1% hits;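 active means superoxide signal below 65% of the plate average of sample wells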;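 further: cells aged with compound for 7 days at 30 degrees C before staining; 100% equals mean DHE fluorescence of all compound wells on the plate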
DHE counter: DHE fluorescence interference, counter-screen artifact; shares compounds with Yeast superoxide; S. cerevisiae BY4741, flow cytometry; hits give low values; fluorescence response, % at 10 µM; 850 tested, under 10 active; AID 435000;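 active means fluorescence response below 15%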;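 further: percent of the mean fluorescence averaged over all compound wells on the plate; lower means stronger quenching of DHE signal or ROS scavenging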
* marks the source's active call; other numbers are inactive results; / = no result given.

SMILES	Lipid droplet	SR-BI DiI-HDL act	AHR activator	SR-BI DiI inh	Yeast superoxide	SMARCA2 activ	CR mimetic CP	DHE counter
COC(=O)c1cc2nc(-c3ccccc3)cc(C)n2n1	13	21	-4	-21	93	0	/	/
Cc1nc2cc(-c3ccc(Br)cc3)[nH]n2c(=O)c1Cl	-1	13	/	-13	101	4	94	90
CC(C)CNc1cccc2c1S(=O)(=O)N[C@@H](C)CO2	/	/	/	/	/	-4	/	/
COCC(=O)Nc1ccc(S(=O)(=O)N2CCCC2)cc1	-1	-1	0	1	88	5	99	100
O=C(c1ccc(Cl)cc1)N1CCC(Oc2cccnc2)CC1	/	/	/	/	/	-1	/	/
Cc1nc(-c2ccc(NC(=O)Cc3ccccc3)cc2)cs1	-13	6	-5	-6	64*	-1	120	123
O=C(/C=C/c1ccccc1)NC(=S)NNC(=O)Cc1cccs1	-1	-6	49*	6	50*	-2	87	88
COc1ccc(C(=O)C2(C(=O)NCc3ccccc3)CC(c3ccccn3)=NO2)cc1 (configuration not stated)	/	/	/	/	/	-3	/	/
COc1cc(Cl)c(S(=O)(=O)N2CCCC2)cc1Cl	-4	-12	2	12	87	-4	92	97
COC(=O)c1ccc2nc(-c3ccc(C)cc3)c(Cc3ccccc3)n2c1	/	/	/	/	/	2	/	/
C=CCN1CC(COCCCC)Oc2ccc(Cl)cc2S1(=O)=O (configuration not stated)	/	/	/	/	/	-5	/	/
C=CS(=O)(=O)N[C@@H](CSSC[C@H](NS(=O)(=O)C=C)C(=O)OC)C(=O)OC	/	/	/	/	/	-1	/	/
CCOC(=O)c1cnc2c(F)ccc(F)c2c1Sc1ccccc1	25	14	0	-14	62*	-1	86	111
O=C(CSc1ccc(-c2ccccn2)nn1)Nc1ccc(F)cc1F	-2	-1	9	1	108	-2	103	106
O=c1cc(O)c2c(=O)n(-c3ccccc3)c3ccccc3c2o1	/	0	1	0	75	1	96	95
O=c1c2ccccc2nc(/C=C/c2ccccc2)n1CCCO	-10	-17	1	17	89	-2	/	/
Nn1c(SCC(=O)Nc2ccc(F)cc2F)nnc1C1CCCCC1	/	4	-2	-4	115	2	85	101
Cc1ccc(C(=O)O)cc1S(=O)(=O)N1CCCC1	/	3	-1	-3	108	-3	104	107
Cn1c(=S)[nH]c(=O)c2ncc(=O)[nH]c21	-2	26	-1	-26	63*	1	103	91
CC(C)Nc1ncnc2c1cnn2-c1ccc(Cl)cc1	14	-2	-13	2	98	3	90	91
CC(=O)Nc1ccc(NC(=O)CN(c2ccc(F)cc2)S(=O)(=O)c2ccc3c(c2)OCCO3)cc1	16	-1	6	1	110	-2	/	/
CN(CCO)S(=O)(=O)c1ccc2c(c1)C(=NN)c1cc(S(=O)(=O)N(C)CCO)ccc1-2	-11	12	3	-12	65*	0	89	101
CC(=O)N1CCN(c2ccc(N3CCN(C(C)=O)[C@@H](C)C3)c(C)c2)[C@@H](C)C1	/	/	/	/	/	-1	/	/
CCCc1cc(=O)n2[nH]c(-c3ccc(Cl)cc3)cc2n1	-25	-5	33	5	100	3	108	124
Cc1cc(C)n2nc(-c3ccccc3)c(-c3ccccc3)c2n1	0	3	4	-3	93	-1	95	92
SMILES	Lipid droplet	SR-BI DiI-HDL act	AHR activator	SR-BI DiI inh	Yeast superoxide	SMARCA2 activ	CR mimetic CP	DHE counter
c1ccc(-c2cccc(-c3ccccn3)n2)nc1	/	-4	-7	4	63*	/	76	118
Cc1nc(Nc2ccc(S(=O)(=O)N3CCCCC3C)cc2)c2nnn(Cc3ccccc3)c2n1 (configuration not stated)	-17	-18	1	18	59*	-3	106	109
O=C(CN1CCN(C(=O)c2c(F)cccc2F)CC1)Nc1ccccc1C(F)(F)F	-17	26	0	-26	52*	-5	108	110
CCn1c(=O)c2c(O)cc(=O)oc2c2ccccc21	/	0	1	0	48*	-2	82	101
COc1ccc(N2C(=O)CC(Nc3ccc(C(=O)O)cc3)C2=O)cc1OC (configuration not stated)	-2	-4	0	4	73	2	/	/
CSc1ccccc1NC(=O)CN1CCN(c2ccccn2)CC1	-18	-1	-2	1	97	-1	99	101
CCN(Cc1ccccc1)S(=O)(=O)c1ccc(C(=O)Nc2nnc(C)o2)cc1	10	-1	0	1	82	-1	87	100
O=C(CCCOc1ccccc1)Nc1ccc(Cl)cn1	0	4	1	-4	58*	3	96	89
COc1ccc(C2(c3ccc(OC(C)=O)cc3OC(C)=O)CC(c3ccccc3)NC(=S)N2)cc1 (configuration not stated)	10	0	-1	0	61*	6	120	123
Cc1cc2n(n1)C(c1ccsc1)Nc1ccccc1-2 (configuration not stated)	-1	-33	19	33	99	-4	/	/
CN(C)c1ccc(P(=O)(Nc2ccccc2)N2CCOCC2)c(NC(=O)c2cccs2)c1 (configuration not stated)	0	6	12	-6	104	1	/	/
CCOC(=O)CC[C@H]1CC[C@]2(CCCN(C(=O)c3cccnc3)C2)O1	/	/	/	/	/	-2	/	/
COc1ccc(-c2csc(Nc3cccnc3)n2)cc1OC	/	-39	-18	39	83	0	/	/
COc1ccc(C)cc1-n1nnnc1SCc1cn2ccsc2n1	/	-1	3	1	62*	2	118	110
CCOC(=O)C/C(C)=N/NC(=O)c1cccs1	/	28	7	-28	63*	/	113	99
CC(C)NC(=O)c1ccc2c3n(nc2c1)-c1ccc(Cl)cc1CO3	/	-47	-10	47	92	4	/	/
COc1ccccc1NC(=O)CSc1ccc(-c2ccccn2)nn1	2	2	0	-2	113	-3	101	97
OCCN(CCO)CC(O)Cn1c2ccccc2c2ccccc21 (configuration not stated)	/	18	3	-18	124	2	91	99
CC(=O)Nc1ccc(NC(=O)CSc2ccc(-c3ccc(-n4ccnc4)cc3)nn2)cc1	/	10	12	-10	111	0	89	112
C=C1CCC[C@]2(C)C[C@H]3OC(=O)C(CNCCN(CC)CC)[C@H]3CC12 (some centres not stated)	/	7	2	-7	56*	-1	96	95
CC(=O)COc1nc2c(c(-c3ccco3)c1C#N)CCc1ccccc1-2	-1	/	9	/	65*	/	95	105
COC1=C[C@H](C(=O)NCCNC(C)=O)[C@@]2(C)Cc3ccccc3[C@H]2CC1=O	/	/	/	/	/	-3	/	/

Screening data (PubChem BioAssay)
